Reference: ChEMBL document CHEMBL4229458, “Lipid accumulation inhibitory activities of novel isoxazole-based chenodeoxycholic acids: Design, synthesis and preliminary mechanism study” (Bioorg Med Chem Lett, 2018)
The source made the active and inactive calls. The rule behind the calls is not given here.

The molecules below were run on 3T3-L1 (assay: Inhibition of lipid accumulation in mouse 3T3L1 cells at 10 uM by oil red o staining-based assay). Conditions: not given.
Type: functional
Procedure, shortened: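 3T3-L1 preadipocytes differentiated for 6 days into mature adipocytes, then treated at 10 μM. Intracellular lipid stained with Oil Red O and quantified relative to vehicle. Mean ± SD of two independent experiments.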

Question: `Cc1noc(C)c1C(=O)N[C@H]1CC[C@@]2(C)[C@@H](C1)C[C@@H](O)[C@@H]1[C@@H]2CC[C@]2(C)[C@@H]([C@H](C)CCC(=O)O)CC[C@@H]12` was tested. Which inhibition did it give?
Answer: Active

Question: How did the inhibition turn out when `Cc1noc(C)c1C(=O)N[C@H]1CC[C@@]2(C)[C@@H](C1)C[C@@H](O)[C@@H]1[C@@H]2CC[C@]2(C)[C@@H]([C@H](C)CCC(=O)Nc3ccc(Cl)cc3)CC[C@@H]12` was run?
Answer: Active

Question: Which inhibition does the source give for `CC(=O)Nc1ccc(NC(=O)CC[C@@H](C)[C@H]2CC[C@H]3[C@@H]4[C@H](O)C[C@@H]5C[C@@H](NC(=O)c6c(C)noc6C)CC[C@]5(C)[C@H]4CC[C@]23C)cc1` here?
Answer: Active

Question: How did the inhibition turn out when `C[C@H](CCC(=O)O)[C@H]1CC[C@H]2[C@@H]3[C@H](O)C[C@@H]4C[C@H](O)CC[C@]4(C)[C@H]3CC[C@]12C` was run?
Answer: Active

Question: Which inhibition does the source give for `COC(=O)CC[C@@H](C)[C@H]1CC[C@H]2[C@@H]3[C@H](O)C[C@@H]4C[C@@H](NC(=O)c5c(C)noc5C)CC[C@]4(C)[C@H]3CC[C@]12C` here?
Answer: Active

Question: With `CNC(=O)CC[C@@H](C)[C@H]1CC[C@H]2[C@@H]3[C@H](O)C[C@@H]4C[C@@H](NC(=O)c5c(C)noc5C)CC[C@]4(C)[C@H]3CC[C@]12C` as the molecule, how does the inhibition at 10 µM read?
Answer: 30.5%

Question: With `Cc1noc(C)c1C(=O)N[C@H]1CC[C@@]2(C)[C@@H](C1)C[C@@H](O)[C@@H]1[C@@H]2CC[C@]2(C)[C@@H]([C@H](C)CCC(=O)Nc3cccc(Cl)c3)CC[C@@H]12` as the molecule, how does the inhibition read?
Answer: Active

Question: For `CCNC(=O)CC[C@@H](C)[C@H]1CC[C@H]2[C@@H]3[C@H](O)C[C@@H]4C[C@@H](NC(=O)c5c(C)noc5C)CC[C@]4(C)[C@H]3CC[C@]12C`, which inhibition is on record?
Answer: Active

Question: For `Cc1noc(C)c1C(=O)N[C@H]1CC[C@@]2(C)[C@@H](C1)C[C@@H](O)[C@@H]1[C@@H]2CC[C@]2(C)[C@@H]([C@H](C)CCC(=O)Nc3ccc(F)cc3)CC[C@@H]12`, which inhibition is on record?
Answer: Active

Question: How did the inhibition turn out when `Cc1noc(C)c1C(=O)N[C@H]1CC[C@@]2(C)[C@@H](C1)C[C@@H](O)[C@@H]1[C@@H]2CC[C@]2(C)[C@@H]([C@H](C)CCC(N)=O)CC[C@@H]12` was run?
Answer: Active

Question: `Cc1noc(C)c1C(=O)N[C@H]1CC[C@@]2(C)[C@@H](C1)C[C@@H](O)[C@@H]1[C@@H]2CC[C@]2(C)[C@@H]([C@H](C)CCC(=O)NCC(=O)O)CC[C@@H]12` was tested. Which inhibition did it give?
Answer: Active

These molecules were tested against T1, Bile acid receptor (Homo sapiens) (UniProt Q96RI1) (assay: Activation of FXR in human HepG2 cells assessed as downregulation of SREBP-1c mRNA expression at 10 uM by RT-PCR method). Conditions: not given.
T1 sequence (whole entry): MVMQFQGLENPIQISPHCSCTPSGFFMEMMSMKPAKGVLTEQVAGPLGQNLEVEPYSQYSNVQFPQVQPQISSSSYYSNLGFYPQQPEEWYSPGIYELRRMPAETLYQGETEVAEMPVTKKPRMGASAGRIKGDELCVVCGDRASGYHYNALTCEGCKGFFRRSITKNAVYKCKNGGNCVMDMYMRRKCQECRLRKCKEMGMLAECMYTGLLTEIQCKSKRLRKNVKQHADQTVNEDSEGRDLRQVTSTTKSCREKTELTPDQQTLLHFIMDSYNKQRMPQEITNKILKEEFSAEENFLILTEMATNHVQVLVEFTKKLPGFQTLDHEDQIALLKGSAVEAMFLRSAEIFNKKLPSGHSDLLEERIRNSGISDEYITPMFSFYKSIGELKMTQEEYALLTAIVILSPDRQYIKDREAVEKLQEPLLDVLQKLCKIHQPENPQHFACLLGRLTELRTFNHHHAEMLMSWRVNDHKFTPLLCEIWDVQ
Type: cell-based
Procedure, shortened: (§1)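 HepG2 cells treated at 10 μM. mRNA of FXR, SHP and SREBP-1c quantified by real-time PCR against vehicle (0.1% DMSO). Mean ± SEM, n = 3.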

Question: For `CC(C)c1onc(-c2c(Cl)cccc2Cl)c1COc1ccc(/C=C/c2cccc(C(=O)O)c2)c(Cl)c1`, which Activity is on record?
Answer: Active

Question: Which Activity does the source give for `CNC(=O)CC[C@@H](C)[C@H]1CC[C@H]2[C@@H]3[C@H](O)C[C@@H]4C[C@@H](NC(=O)c5c(C)noc5C)CC[C@]4(C)[C@H]3CC[C@]12C` here?
Answer: Active

The molecules below were run on HepG2 (assay: Cytotoxicity against human HepG2 cells assessed as decrease in cell viability at 5 to 80 uM after 48 hrs by MTT assay). Conditions: hepg2, 48 h.
Type: cell-based
Procedure, shortened: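 HepG2 cells exposed to 5, 10, 20, 40 and 80 μM for 48 h. Viability read by MTT.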

Question: How did the Activity turn out when `CC(C)c1onc(-c2c(Cl)cccc2Cl)c1COc1ccc(/C=C/c2cccc(C(=O)O)c2)c(Cl)c1` was run?
Answer: Non-Toxic

Question: For `CNC(=O)CC[C@@H](C)[C@H]1CC[C@H]2[C@@H]3[C@H](O)C[C@@H]4C[C@@H](NC(=O)c5c(C)noc5C)CC[C@]4(C)[C@H]3CC[C@]12C`, which Activity is on record?
Answer: Non-Toxic

The molecules below were run against T1, Bile acid receptor (Homo sapiens) (assay: Activation of FXR in human HepG2 cells assessed as upregulation of SHP mRNA expression at 10 uM by RT-PCR method). Conditions: not given.
Type: cell-based
Procedure, shortened: as §1

Question: Which Activity does the source give for `CC(C)c1onc(-c2c(Cl)cccc2Cl)c1COc1ccc(/C=C/c2cccc(C(=O)O)c2)c(Cl)c1` here?
Answer: Active

Question: How did the Activity turn out when `CNC(=O)CC[C@@H](C)[C@H]1CC[C@H]2[C@@H]3[C@H](O)C[C@@H]4C[C@@H](NC(=O)c5c(C)noc5C)CC[C@]4(C)[C@H]3CC[C@]12C` was run?
Answer: Active

Each molecule was assayed on 3T3-L1 (assay: Cytotoxicity against mouse 3T3L1 cells assessed as decrease in cell viability at 10 uM after 48 hrs by MTT assay). Conditions: 3t3-l1, 48 h.
Type: cell-based
Procedure, shortened: (§2)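 3T3-L1 preadipocytes given 5, 10, 20 and 40 μM for 48 h, with 1% DMSO as control. Viability measured by MTT. Mean ± SD of two independent experiments.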

Question: Which Activity does the source give for `Cc1noc(C)c1C(=O)N[C@H]1CC[C@@]2(C)[C@@H](C1)C[C@@H](O)[C@@H]1[C@@H]2CC[C@]2(C)[C@@H]([C@H](C)CCC(=O)O)CC[C@@H]12` here?
Answer: Non-Toxic

Question: How did the Activity turn out when `Cc1noc(C)c1C(=O)N[C@H]1CC[C@@]2(C)[C@@H](C1)C[C@@H](O)[C@@H]1[C@@H]2CC[C@]2(C)[C@@H]([C@H](C)CCC(=O)Nc3ccc(Cl)cc3)CC[C@@H]12` was run?
Answer: Non-Toxic

Question: Which Activity does the source give for `CC(=O)Nc1ccc(NC(=O)CC[C@@H](C)[C@H]2CC[C@H]3[C@@H]4[C@H](O)C[C@@H]5C[C@@H](NC(=O)c6c(C)noc6C)CC[C@]5(C)[C@H]4CC[C@]23C)cc1` here?
Answer: Non-Toxic

Question: `COC(=O)CC[C@@H](C)[C@H]1CC[C@H]2[C@@H]3[C@H](O)C[C@@H]4C[C@@H](NC(=O)c5c(C)noc5C)CC[C@]4(C)[C@H]3CC[C@]12C` was tested. Which Activity did it give?
Answer: Non-Toxic

Question: `CNC(=O)CC[C@@H](C)[C@H]1CC[C@H]2[C@@H]3[C@H](O)C[C@@H]4C[C@@H](NC(=O)c5c(C)noc5C)CC[C@]4(C)[C@H]3CC[C@]12C` was tested. Which Activity did it give?
Answer: Non-Toxic

Question: `Cc1noc(C)c1C(=O)N[C@H]1CC[C@@]2(C)[C@@H](C1)C[C@@H](O)[C@@H]1[C@@H]2CC[C@]2(C)[C@@H]([C@H](C)CCC(=O)Nc3cccc(Cl)c3)CC[C@@H]12` was tested. Which Activity did it give?
Answer: Non-Toxic

Question: For `CCNC(=O)CC[C@@H](C)[C@H]1CC[C@H]2[C@@H]3[C@H](O)C[C@@H]4C[C@@H](NC(=O)c5c(C)noc5C)CC[C@]4(C)[C@H]3CC[C@]12C`, which Activity is on record?
Answer: Non-Toxic

Question: How did the Activity turn out when `Cc1noc(C)c1C(=O)N[C@H]1CC[C@@]2(C)[C@@H](C1)C[C@@H](O)[C@@H]1[C@@H]2CC[C@]2(C)[C@@H]([C@H](C)CCC(=O)Nc3ccc(F)cc3)CC[C@@H]12` was run?
Answer: Non-Toxic

Question: Which Activity does the source give for `Cc1noc(C)c1C(=O)N[C@H]1CC[C@@]2(C)[C@@H](C1)C[C@@H](O)[C@@H]1[C@@H]2CC[C@]2(C)[C@@H]([C@H](C)CCC(N)=O)CC[C@@H]12` here?
Answer: Non-Toxic

Question: For `Cc1noc(C)c1C(=O)N[C@H]1CC[C@@]2(C)[C@@H](C1)C[C@@H](O)[C@@H]1[C@@H]2CC[C@]2(C)[C@@H]([C@H](C)CCC(=O)NCC(=O)O)CC[C@@H]12`, which Activity is on record?
Answer: Non-Toxic

The molecules below were run on 3T3-L1 (assay: Cytotoxicity against mouse 3T3L1 cells assessed as decrease in cell viability at 40 uM after 48 hrs by MTT assay). Conditions: 3t3-l1, 48 h.
Type: cell-based
Procedure, shortened: as §2

Question: For `Cc1noc(C)c1C(=O)N[C@H]1CC[C@@]2(C)[C@@H](C1)C[C@@H](O)[C@@H]1[C@@H]2CC[C@]2(C)[C@@H]([C@H](C)CCC(=O)O)CC[C@@H]12`, which Activity is on record?
Answer: Non-Toxic

Question: For `Cc1noc(C)c1C(=O)N[C@H]1CC[C@@]2(C)[C@@H](C1)C[C@@H](O)[C@@H]1[C@@H]2CC[C@]2(C)[C@@H]([C@H](C)CCC(=O)Nc3ccc(Cl)cc3)CC[C@@H]12`, which Activity is on record?
Answer: Non-Toxic

Question: Which Activity does the source give for `CC(=O)Nc1ccc(NC(=O)CC[C@@H](C)[C@H]2CC[C@H]3[C@@H]4[C@H](O)C[C@@H]5C[C@@H](NC(=O)c6c(C)noc6C)CC[C@]5(C)[C@H]4CC[C@]23C)cc1` here?
Answer: Toxic

Question: `COC(=O)CC[C@@H](C)[C@H]1CC[C@H]2[C@@H]3[C@H](O)C[C@@H]4C[C@@H](NC(=O)c5c(C)noc5C)CC[C@]4(C)[C@H]3CC[C@]12C` was tested. Which Activity did it give?
Answer: Non-Toxic

Question: `CNC(=O)CC[C@@H](C)[C@H]1CC[C@H]2[C@@H]3[C@H](O)C[C@@H]4C[C@@H](NC(=O)c5c(C)noc5C)CC[C@]4(C)[C@H]3CC[C@]12C` was tested. Which Activity did it give?
Answer: Non-Toxic

Question: `Cc1noc(C)c1C(=O)N[C@H]1CC[C@@]2(C)[C@@H](C1)C[C@@H](O)[C@@H]1[C@@H]2CC[C@]2(C)[C@@H]([C@H](C)CCC(=O)Nc3cccc(Cl)c3)CC[C@@H]12` was tested. Which Activity did it give?
Answer: Non-Toxic

Question: With `CCNC(=O)CC[C@@H](C)[C@H]1CC[C@H]2[C@@H]3[C@H](O)C[C@@H]4C[C@@H](NC(=O)c5c(C)noc5C)CC[C@]4(C)[C@H]3CC[C@]12C` as the molecule, how does the Activity read?
Answer: Non-Toxic

Question: For `Cc1noc(C)c1C(=O)N[C@H]1CC[C@@]2(C)[C@@H](C1)C[C@@H](O)[C@@H]1[C@@H]2CC[C@]2(C)[C@@H]([C@H](C)CCC(=O)Nc3ccc(F)cc3)CC[C@@H]12`, which Activity is on record?
Answer: Non-Toxic

Question: With `Cc1noc(C)c1C(=O)N[C@H]1CC[C@@]2(C)[C@@H](C1)C[C@@H](O)[C@@H]1[C@@H]2CC[C@]2(C)[C@@H]([C@H](C)CCC(N)=O)CC[C@@H]12` as the molecule, how does the Activity read?
Answer: Non-Toxic

Question: Which Activity does the source give for `Cc1noc(C)c1C(=O)N[C@H]1CC[C@@]2(C)[C@@H](C1)C[C@@H](O)[C@@H]1[C@@H]2CC[C@]2(C)[C@@H]([C@H](C)CCC(=O)NCC(=O)O)CC[C@@H]12` here?
Answer: Non-Toxic

Each molecule was assayed against T1, Bile acid receptor (Homo sapiens) (assay: Activation of FXR in human HepG2 cells assessed as upregulation of FXR mRNA expression at 10 uM by RT-PCR method). Conditions: not given.
Type: cell-based
Procedure, shortened: as §1

Question: How did the Activity turn out when `CC(C)c1onc(-c2c(Cl)cccc2Cl)c1COc1ccc(/C=C/c2cccc(C(=O)O)c2)c(Cl)c1` was run?
Answer: Active

Question: How did the Activity turn out when `CNC(=O)CC[C@@H](C)[C@H]1CC[C@H]2[C@@H]3[C@H](O)C[C@@H]4C[C@@H](NC(=O)c5c(C)noc5C)CC[C@]4(C)[C@H]3CC[C@]12C` was run?
Answer: Active
